# Measured values taken from ChEMBL document CHEMBL1128257, “Chemically stable N-methyl-4-(alkylthio)cyclophosphamide derivatives as prodrugs of 4-hydroxycyclophosphamide” (J Med Chem, 1995).
# Tests used:
# [1] = test system: DMS-273; assay: cytotoxicity against small cell lung cancer subpanel (DMS 273); Experiment 2; format: functional; details: Homo sapiens
# In short: (§1)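 NCI 60 human tumour cell line screen. Compound dissolved in DMSO and tested at five concentrations (10^-4–10^-8 M). Growth followed over time as percent growth, with zero-time population set to zero. Value is log10 GI50, the log molar concentration giving 50% growth inhibition. Experiment 1 and Experiment 2 are separate runs.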
# [2] = test system: RPMI-8226; assay: cytotoxicity against leukemia subpanel (RPMI-8226); Experiment 1; format: functional; details: Homo sapiens; in short: as §1
# [3] = test system: DMS-114; assay: cytotoxicity against small cell lung cancer subpanel (DMS 114); Experiment 2; format: functional; details: Homo sapiens; in short: as §1
# [4] = test system: Mus musculus; assay: Percentage increased life span against L1210 leukemia cells in mice;(1.08 mmol/kg dosage); format: functional
# In short: (§2)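 CDF1 mice (17–18 g) inoculated with L1210 lymphoid leukaemia cells per NIH protocol 1.100. A single 1.08 mmol/kg dose was given 24 h after inoculation. %ILS = (treated/control − 1) × 100 on survival times, with vehicle-treated mice as controls. Survivors beyond 30 days were counted separately.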
# [5] = test system: SR; assay: cytotoxicity against leukemia subpanel (SR); Experiment 1; format: functional; details: Homo sapiens; in short: as §1
# [6] = test system: SR; assay: cytotoxicity against leukemia subpanel (SR); Experiment 2; format: functional; details: Homo sapiens; in short: as §1
# [7] = test system: HL-60; assay: cytotoxicity against leukemia subpanel (HL-60 (TB)); Experiment 1; format: functional; details: Homo sapiens; in short: as §1
# [8] = test system: K562; assay: cytotoxicity against leukemia subpanel (K562); Experiment 2; format: functional; details: Homo sapiens; in short: as §1
# [9] = test system: MOLT-4; assay: cytotoxicity against leukemia subpanel (MOLT-4); Experiment 2; format: functional; details: Homo sapiens; in short: as §1
# [10] = test system: RPMI-8226; assay: cytotoxicity against leukemia subpanel (RPMI-8226); Experiment 2; format: functional; details: Homo sapiens; in short: as §1
# [11] = test system: MOLT-4; assay: cytotoxicity against leukemia subpanel (MOLT-4); Experiment 1; format: functional; details: Homo sapiens; in short: as §1
# [12] = test system: K562; assay: cytotoxicity against leukemia subpanel (K562); Experiment 1; format: functional; details: Homo sapiens; in short: as §1
# [13] = test system: CCRF-CEM; assay: cytotoxicity against leukemia subpanel (CCRF-CEM); Experiment 2; format: functional; details: Homo sapiens; in short: as §1
# [14] = test system: DMS-273; assay: cytotoxicity against small cell lung cancer subpanel (DMS 273); Experiment 1; format: functional; details: Homo sapiens; in short: as §1
# [15] = MGDH represents the selectivity or relative sensitivity of the tumor cell panel to the drug.; Experiment 2; format: functional
# In short: (§3)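 NCI 60-line screen, DMSO solutions at five concentrations (10^-4–10^-8 M). Log10 GI50 was found per line. MG MID is the calculated mean over all panels. Sensitivity is expressed as the log-scale difference of a line or subpanel from that mean. Experiment 1 and Experiment 2 are separate runs.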
# [16] = MGDH represents the selectivity or relative sensitivity of the tumor cell panel to the drug.; Experiment 1; format: functional; in short: as §3
# [17] = test system: HL-60; assay: cytotoxicity against leukemia subpanel (HL-60 (TB)); Experiment 2; format: functional; details: Homo sapiens; in short: as §1
# [18] = test system: CCRF-CEM; assay: cytotoxicity against leukemia subpanel (CCRF-CEM); Experiment 1; format: functional; details: Homo sapiens; in short: as §1
# [19] = test system: DMS-114; assay: cytotoxicity against small cell lung cancer subpanel (DMS 114); Experiment 1; format: functional; details: Homo sapiens; in short: as §1
# [20] = test system: Mus musculus; assay: Percentage increased life span against L1210 leukemia cells in mice (1.08 mmol/kg dosage); Toxic; format: toxicity, organism-based; in short: as §2
SMILES,GI50 [1] [nM],GI50 [2] [nM],GI50 [3] [nM],ILS [4] [%],GI50 [5] [nM],GI50 [6] [nM],GI50 [7] [nM],GI50 [8] [nM],GI50 [9] [nM],GI50 [10] [nM],GI50 [11] [nM],GI50 [12] [nM],GI50 [13] [nM],GI50 [14] [nM],MGDH GI50 [15],MGDH GI50 [16],GI50 [17] [nM],GI50 [18] [nM],GI50 [19] [nM],ILS [20]
CCN(CC)C(=S)SC1CCOP(=O)(N(CCCl)CCCl)N1C (stereo unspecified),380,331,209,>92,37.1,389,31.6,87.1,69.2,398,49,52.5,39.8,120,87.78,69.72,288,31.6,170,–
CN1C(OO)CCOP1(=O)N(CCCl)CCCl (stereo unspecified),–,–,–,–,–,–,–,–,–,–,–,–,–,–,–,–,–,–,–,Toxic
O=P1(N(CCCl)CCCl)NCCCO1 (stereo unspecified) [CYCLOPHOSPHAMIDE ANHYDROUS],–,–,–,>187,–,–,–,–,–,–,–,–,–,–,–,–,–,–,–,–
